Reference: ChEMBL document CHEMBL3992553, “New nitrofurans amenable by isocyanide multicomponent chemistry are active against multidrug-resistant and poly-resistant Mycobacterium tuberculosis” (Bioorg Med Chem, 2017)
In brackets after ≈: the same amount, converted by molar mass.

How the values were obtained:
Staphylococcus aureus [1] = assay: Antibacterial activity against methicillin-resistant Staphylococcus aureus RKI 11-02670 after 18 hrs; format: functional; settings: RKI 11-02670, 18 h
Outline: (§1)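 Broth microdilution MIC. Gram-negatives grown overnight at 37 °C in Müller-Hinton broth + 1% glucose, pH 7.2; Gram-positives in trypticase soy broth with yeast extract, pH 7.2. Inoculum 5×10^5 cfu/mL final. Serial dilutions from 100 µM down to 0.2 µM, DMSO ≤1%. 18 h at 37 °C, moist; OD600. MIC = lowest concentration completely suppressing growth.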

Staphylococcus aureus [2] = assay: Antibacterial activity against methicillin-resistant Staphylococcus aureus DSM 11822 after 18 hrs; format: functional; settings: DSM 11822, 18 h; outline: as §1
Enterococcus faecium = assay: Antibacterial activity against Enterococcus faecium DSM 20477 after 18 hrs; format: functional; settings: DSM 20477, 18 h; outline: as §1
Escherichia coli [3] = assay: Growth inhibition of Escherichia coli DSM 1116 at 100 uM after 18 hrs relative to control; format: functional; settings: DSM 1116, 18 h, read-out: GI
Outline: (§2)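 Gram-negative culture grown overnight at 37 °C in Müller-Hinton broth + 1% glucose, pH 7.2, then tested at 5×10^5 cfu/mL final. Compound at 100 µM from DMSO stock, DMSO ≤1%. Incubated 18 h at 37 °C under moist conditions. OD600 read; value reported as % growth inhibition.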

Pseudomonas aeruginosa [4] = assay: Growth inhibition of Pseudomonas aeruginosa PA7 DSM 24068 at 100 uM after 18 hrs relative to control; format: functional; settings: PA7 DSM 24068, 18 h, read-out: GI; outline: as §2
[5] = tested on: Mycobacterium tuberculosis; assay: Antimycobacterial activity against Mycobacterium tuberculosis H37Rv after 7 days by REMA; format: functional; settings: 168 h
Outline: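 REMA. 3-week H37Rv culture (2nd generation on Löwenstein–Jensen) vortexed with glass beads, set to 1.0 McFarland in 7H9, diluted 20-fold in 7H9 + OADC. 2-fold dilutions, final 1.6–400 µg/mL, 200 µL wells. 7 days at 35 °C, then resazurin 18 h. Fluorescence ex 520/em 590. MIC where signal plateaued or matched the 1% population control (t test).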

Escherichia coli [6] = assay: Antibacterial activity against Escherichia coli DSM 1116 after 18 hrs; format: functional; settings: DSM 1116, 18 h; outline: as §1
Pseudomonas aeruginosa [7] = assay: Antibacterial activity against Pseudomonas aeruginosa PA7 DSM 24068 after 18 hrs; format: functional; settings: PA7 DSM 24068, 18 h; outline: as §1
Acinetobacter baumannii = assay: Antibacterial activity against Acinetobacter baumannii DSM 30007 after 18 hrs; format: functional; settings: DSM 30007, 18 h; outline: as §1
Klebsiella pneumoniae = assay: Antibacterial activity against Klebsiella pneumoniae DSM 11678 after 18 hrs; format: functional; settings: DSM 11678, 18 h; outline: as §1
[8] = (§3) Cytotoxicity against mouse L929 cells assessed as reduction in cell viability after 5 days by WST1 assay; format: cell-based; settings: mouse, L929 cells
Outline: (§4)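 KB-3-1 or L929 cells, 1500 per well, in DMEM + 5% FBS. Exposed to serially diluted compound for 5 days. WST-1 added, plates incubated at 37 °C (20 min for KB-3-1), absorbance read at 450 nm (reference 600 nm). Viability given as % of controls.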

L929 = assay: as §3; format: cell-based; settings: Mus musculus, L929, 120 h; outline: as §4
[9] = (§5) Cytotoxicity against human KB-3-1 cells assessed as reduction in cell viability after 5 days by WST1 assay; format: cell-based; settings: human, KB-3-1 cells; outline: as §4
KB 3-1 = assay: as §5; format: cell-based; settings: Homo sapiens, KB 3-1, 120 h; outline: as §4
[10] = (§6) Cytotoxicity against human MCF7 cells assessed as reduction in cell viability after 5 days by WST1 assay; format: cell-based; settings: human, MCF7 cells
Outline: (§7)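 MCF-7 cells, 3000 per well, in RPMI + 5% FBS, 0.5% NEAA, 0.5% GlutaMAX and insulin 5 µg/mL. Exposed to serially diluted compound for 5 days. WST-1 incubation 2 h at 37 °C, absorbance read at 450 nm (reference 600 nm). Viability given as % of controls.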

MCF7 = assay: as §6; format: cell-based; settings: Homo sapiens, MCF7, 120 h; outline: as §7
[11] = Cytotoxicity against human FS4-LTM cells assessed as reduction in cell viability after 24 hrs by WST1 assay; format: cell-based; settings: for IC50: Homo sapiens, FS4-LTM, 24 h; for IC90 at 24 h: human, FS4-LTM cells
Outline: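 FS4-LTM conditionally immortalized human fibroblasts, kept without doxycycline for primary-like behaviour, in DMEM + 5% FBS. Exposed to serially diluted compound for 24 h. WST-1 added, plates incubated at 37 °C, absorbance read at 450 nm (reference 600 nm). Viability given as % of controls set to 100%.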

SMILES | EC50 (Staphylococcus aureus [1]) | MIC (Staphylococcus aureus [1]) | MIC (Staphylococcus aureus [2]) [µM] | MIC (Enterococcus faecium) | inhibition of growth at 100 µM (Escherichia coli [3]) [%] | inhibition of growth at 100 µM (Pseudomonas aeruginosa [4]) [%] | MIC [5] [µM] | MIC (Acinetobacter baumannii) | MIC (Klebsiella pneumoniae) | further results
CC(=O)NC[C@H]1CN(c2ccc(N3CCOCC3)c(F)c2)C(=O)O1 [LINEZOLID] | 0.25 µg/mL | 0.62 µg/mL | – | – | – | – | – | – | – | –
CC(C)(C)NC(=O)C1(C)CCCC(=O)N1/N=C/c1ccc([N+](=O)[O-])o1 (stereo not given) | 76 µM | 100 µM | 100 (≈ 35 µg/mL) | > 100 µM | 83 | 85 | 71 (≈ 24.9 µg/mL) | – | – | –
CC1(C(=O)NC2CCCCC2)CCC(=O)N1/N=C/c1ccc([N+](=O)[O-])o1 (stereo not given) | 79 µM | ≥ 100 µM | > 100 | > 100 µM | 85 | 90 | 70 (≈ 25.4 µg/mL) | – | – | –
CC1(C(=O)NCc2ccc(Cl)cc2)CCCC(=O)N1/N=C/c1ccc([N+](=O)[O-])o1 (stereo not given) | 75 µM | 100 µM | 100 (≈ 41.9 µg/mL) | > 100 µM | 84 | 98 | > 100 | – | – | –
CC1(C(=O)NCc2ccccc2)CSCC(=O)N1/N=C/c1ccc([N+](=O)[O-])o1 (stereo not given) | 64 µM | > 100 µM | > 100 | > 100 µM | – | – | > 100 | > 100 µM | > 100 µM | EC50 (Enterococcus faecium): > 100 µM; EC50 (Escherichia coli [6]): > 100 µM; MIC (Escherichia coli [6]): > 100 µM; EC50 (Pseudomonas aeruginosa [7]): > 100 µM; MIC (Pseudomonas aeruginosa [7]): > 100 µM; EC50 (Acinetobacter baumannii): > 100 µM; EC50 (Klebsiella pneumoniae): > 100 µM
CC1(C(=O)NCc2ccccc2)CCC(=O)N1/N=C/c1ccc([N+](=O)[O-])o1 (stereo not given) | 67 µM | 95 µM | 95 (≈ 35.2 µg/mL) | > 100 µM | 85 | 90 | > 100 | – | – | –
CC1(C(=O)NC2CCCCC2)CCCC(=O)N1/N=C/c1ccc([N+](=O)[O-])o1 (stereo not given) | 70 µM | 100 µM | 100 (≈ 37.6 µg/mL) | > 100 µM | 81 | 88 | 33 (≈ 12.4 µg/mL) | > 100 µM | > 100 µM | IC90 at 120 h [8]: > 100 µM; IC50 (L929): 50 to 50.2 µM; IC90 at 120 h [9]: 100 µM; IC50 (KB 3-1): 61 µM; IC90 at 120 h [10]: 100 µM; IC50 (MCF7): 19 µM; IC50 [11]: 19.3 to 100 µM; IC90 at 24 h [11]: ≥ 100 µM
CC(C)(C)NC(=O)C1(C)COCC(=O)N1/N=C/c1ccc([N+](=O)[O-])o1 (stereo not given) | 50 µM | > 100 µM | > 100 | > 100 µM | – | – | > 100 | > 100 µM | > 100 µM | EC50 (Enterococcus faecium): > 100 µM; EC50 (Escherichia coli [6]): > 100 µM; MIC (Escherichia coli [6]): > 100 µM; EC50 (Pseudomonas aeruginosa [7]): > 100 µM; MIC (Pseudomonas aeruginosa [7]): > 100 µM; EC50 (Acinetobacter baumannii): > 100 µM; EC50 (Klebsiella pneumoniae): > 100 µM
CC1(C(=O)NCc2ccccc2)CCCC(=O)N1/N=C/c1ccc([N+](=O)[O-])o1 (stereo not given) | 75 µM | 100 µM | 100 (≈ 38.4 µg/mL) | > 100 µM | 87 | 85 | 65 (≈ 25 µg/mL) | – | – | –
CC1(C(=O)NC2CCCCC2)CSCC(=O)N1/N=C/c1ccc([N+](=O)[O-])o1 (stereo not given) | 55 µM | 100 µM | 100 (≈ 39.4 µg/mL) | > 100 µM | 84 | 91 | 32 (≈ 12.6 µg/mL) | > 100 µM | > 100 µM | IC90 at 120 h [8]: > 100 µM; IC50 (L929): 50 µM; IC90 at 120 h [9]: 100 µM; IC50 (KB 3-1): 16 µM; IC90 at 120 h [10]: > 100 µM; IC50 (MCF7): 8.7 µM; IC50 [11]: 8.7 to 100 µM; IC90 at 24 h [11]: ≥ 100 µM
CC1(C(=O)NCc2ccc(Cl)cc2)CCC(=O)N1/N=C/c1ccc([N+](=O)[O-])o1 (stereo not given) | > 100 µM | > 100 µM | > 100 | > 100 µM | 82 | 89 | > 100 | – | – | –
CC(C)(C)NC(=O)C1(C)CCC(=O)N1/N=C/c1ccc([N+](=O)[O-])o1 (stereo not given) | 91 µM | > 100 µM | > 100 | > 100 µM | 86 | 92 | > 100 | – | – | –
CC1(C(=O)NC2CCCCC2)COCC(=O)N1/N=C/c1ccc([N+](=O)[O-])o1 (stereo not given) | 75 µM | 100 µM | 100 (≈ 37.8 µg/mL) | > 100 µM | 84 | 90 | 66 (≈ 25 µg/mL) | – | – | –
CC1(C(=O)NCc2ccccc2)COCC(=O)N1/N=C/c1ccc([N+](=O)[O-])o1 (stereo not given) | 77 µM | 100 µM | 100 (≈ 38.6 µg/mL) | > 100 µM | 83 | 86 | 65 (≈ 25.1 µg/mL) | – | – | –
NCC[C@H](O)C(=O)N[C@@H]1C[C@H](N)[C@@H](O[C@H]2O[C@H](CN)[C@@H](O)[C@H](O)[C@H]2O)[C@H](O)[C@H]1O[C@H]1O[C@H](CO)[C@@H](O)[C@H](N)[C@H]1O [AMIKACIN] | – | – | – | – | – | – | – | – | – | EC50 (Pseudomonas aeruginosa [7]): 3.8 µg/mL; MIC (Pseudomonas aeruginosa [7]): 4.5 µg/mL
O=C(O)c1cn(C2CC2)c2cc(N3CCNCC3)c(F)cc2c1=O [CIPROFLOXACIN] | – | – | – | 8 µg/mL | – | – | – | 0.2 µg/mL | 0.07 µg/mL | EC50 (Enterococcus faecium): 2.29 µg/mL; EC50 (Escherichia coli [6]): 0.01 µg/mL; EC50 (Acinetobacter baumannii): 0.2 µg/mL; EC50 (Klebsiella pneumoniae): 0.05 µg/mL
CC1(C(=O)NC2CCCCC2)CN(S(C)(=O)=O)CC(=O)N1/N=C/c1ccc([N+](=O)[O-])o1 (stereo not given) | 35.7 µM | > 100 µM | > 100 | > 100 µM | – | – | 55 (≈ 25.1 µg/mL) | > 100 µM | > 100 µM | EC50 (Enterococcus faecium): > 100 µM; EC50 (Escherichia coli [6]): > 100 µM; MIC (Escherichia coli [6]): > 100 µM; EC50 (Pseudomonas aeruginosa [7]): > 100 µM; MIC (Pseudomonas aeruginosa [7]): > 100 µM; EC50 (Acinetobacter baumannii): > 100 µM; EC50 (Klebsiella pneumoniae): > 100 µM
